# Screening data from PubChem BioAssay.
# Env fusion inh – blocks HIV Env-driven cell-cell fusion; 360,000 tested, 1.1% active; inhibition, % at 12.3 µM; AID 651610; HeLa-JRFL Env/CEM21 cell fusion, luciferase;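 active = mean replicate inhibition score of at least 50 and every replicate individually at or above 50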
# FN deposition inh – fibronectin deposition inhibition; inhibition, % at 12.6 µM; 350,000 tested, 0.086% active; AH1F fibroblasts, Alexa488-fibronectin deposition fluorescence, overnight;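 active = mean inhibition across replicates of 30% or more, regardless of how many single replicates reach that level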
#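 Measured by – fluorescence 485/525 nm · System – AH1F fibroblast monolayer, labelled fibronectin deposition · Amount – 10000 cells per well · Buffer or medium – serum-reduced DMEM (2% serum) · Doses – single dose, pinned · Also added – fluorescent fibronectin at 24 nM final · Schedule – 1 h cell attachment, overnight exposure to compound and label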
# INS-1E GSIS act – primary screen for activators of insulin secretion dependent on glucose, INS-1E cells, GLuc reporter luminescence; activation, % at 16.6 µM; INS-1E GLuc reporter insulin secretion, 2-3 h; 370,000 tested, 0.61% active; AID 743287;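 active = lowest replicate activation of at least 40%, so every replicate reaches that level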
# ERp5 block – blocks human ERp5 reductase activity on insulin; 350,000 tested, 0.05% active; Q15084; inhibition, % at 9.99 µM; ERp5 insulin aggregation, absorbance 650 nm, 90 min;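 active = mean replicate inhibition above about 25%, with every replicate also reaching it, limit read from the data, passing the limit was not always enough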
# Target sequence (Q15084 whole entry, looked up): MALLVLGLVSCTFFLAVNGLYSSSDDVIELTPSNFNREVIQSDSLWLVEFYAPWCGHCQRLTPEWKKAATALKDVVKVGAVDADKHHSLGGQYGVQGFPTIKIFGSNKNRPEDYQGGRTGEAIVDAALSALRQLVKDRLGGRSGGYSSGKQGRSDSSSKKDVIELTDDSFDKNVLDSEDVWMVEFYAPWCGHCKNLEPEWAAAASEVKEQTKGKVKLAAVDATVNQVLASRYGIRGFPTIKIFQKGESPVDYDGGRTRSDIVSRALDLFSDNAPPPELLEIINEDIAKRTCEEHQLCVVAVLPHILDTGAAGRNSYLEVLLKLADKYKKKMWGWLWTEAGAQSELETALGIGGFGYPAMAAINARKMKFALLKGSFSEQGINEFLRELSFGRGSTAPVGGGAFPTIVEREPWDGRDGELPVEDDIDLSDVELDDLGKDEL
# PDI inh – inhibitors of human protein disulfide isomerase; P07237; PDI insulin aggregation turbidity, A650, 90 min; inhibition, % at 10 µM; 350,000 tested, 0.052% active;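 active = mean inhibition across replicates of 30% or more, whatever share of single replicates reach that level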
# Hits are given with their value; 0 = inactive; - = not tested or not shown; [ ] = another dose, or the depositor's remark. In the library only some 1.4% were active in any assay of this set; here they are far more common.
SMILES,Env fusion inh,FN deposition inh,INS-1E GSIS act,ERp5 block,PDI inh
CC(=O)C1=C(C)NC(=S)NC1c1ccccc1 (stereo not given),73.9,0,0,0,-
O=C(CSc1nc(-c2ccccc2)c(-c2ccccc2)o1)N1CCCCC1,0,0,0,0,0
Cc1c(NC(=O)c2cc3c(s2)-c2ccccc2OC3)cccc1[N+](=O)[O-],87,0,0,-,0
O=C(c1cnn2c(C(F)F)cc(-c3ccccc3)nc12)N1CCN(Cc2ccc3c(c2)OCO3)CC1,57.8,0,0,0,0
CO[C@@H]1CN(C)C(=O)c2ccc(NC(=O)C3CCC3)cc2OC[C@H](C)N(CC2CCCCC2)C[C@H]1C,0,0,0,0,-
CCSC1=C(C#N)C(c2ccc(Cl)cc2)C2=C(CCCC2=O)N1 (stereo not given),57.8,0,-,-,0
Cn1nnnc1Sc1ncnc2scc(-c3ccc(Br)cc3)c12,0,0,0,0,0
CC(C)OP(=O)(c1ccc(N(C)C)cc1)C(O)c1ccc(C(C)C)cc1 (stereo not given),74,0,0,0,0
Cc1ccc(CN2CC(N3CCCC3)CS2(=O)=O)cc1 (stereo not given),60,0,0,0,-
COC(=O)C1=C(C)N(Cc2ccccc2C(F)(F)F)C(=NCc2cccc(C(F)(F)F)c2)NC1c1ccc(C(F)(F)F)cc1 (stereo not given),0,0,103,0,-
C[C@@H]1CCCCO[C@@H](CN(C)C(=O)Nc2ccccc2)[C@H](C)CN([C@@H](C)CO)C(=O)c2cc(NS(=O)(=O)c3cccs3)ccc2O1,0,0,0,0,-
CC(C)NC(=S)N(C)C1(c2ccccc2Cl)CCCCC1=O (stereo not given),0,0,0,-,0
CC[C@H]1C(c2ccc(F)cc2)=NN(c2ccccc2)[C@@H]1CO,60,0,0,0,0
C/C=C/c1ccc([C@@H]2[C@H](CO)N3C(=O)CN(C(=O)Nc4cccc(OC)c4)C[C@@H]23)cc1,-,0,0,0,-
COc1cccc(/C=C2\SC(=O)N(CCC(=O)NNC(=O)c3ccccc3Cl)C2=O)c1,0,0,97.1,-,0
O=C(C[C@H]1CC[C@H](NC(=O)Nc2cccc(F)c2)[C@@H](CO)O1)NCC1CC1,0,0,0,0,-
C/C=C/c1ccc([C@@H]2[C@@H](CO)N(C(C)=O)C23CN(C(=O)c2ccc(F)cc2)C3)cc1,-,-,0,0,-
C[C@@H]1CN([C@H](C)CO)C(=O)c2cccc(NC(=O)Nc3ccc(C(F)(F)F)cc3)c2O[C@@H]1CN(C)C(=O)Nc1cccc2ccccc12,0,0,0,0,-
C[C@@H]1CN([C@H](C)CO)C(=O)c2cccc(NC(=O)Nc3cccc4ccccc34)c2O[C@@H]1CN(C)C(=O)Nc1ccc(C(F)(F)F)cc1,0,-,0,41.9,-
CCN(CC)C(=O)Cn1cc(C(=O)C(=O)N2CCN(Cc3ccccc3)CC2)c2ccccc21,0,0,60,0,0
CCOC(=O)c1ccc(N=Nc2c(C)[nH]n(-c3ccccc3)c2=O)cc1,0,0,0,0,0
CC(C)OCCCn1c(=S)[nH]c2ccc(N3CCOCC3)cc2c1=O,72.0,-,-,-,0
CCCNC(=O)[C@H]1[C@H](CO)[C@H]2Cn3c(ccc(/C=C/c4ccccc4)c3=O)[C@@H]1N2C(C)=O,-,-,0,71.5,-
C[C@H]1CN([C@@H](C)CO)C(=O)c2cccc(NC(=O)C3CCOCC3)c2O[C@@H]1CN(C)S(=O)(=O)c1ccccc1,-,-,0,0,-
COc1ccc(CCNC(=O)COC(=O)c2ccccc2NCCO)cc1OC,-,0,83,0,0
SMILES,Env fusion inh,FN deposition inh,INS-1E GSIS act,ERp5 block,PDI inh
COc1ccc([C@H]2CC(=O)C=C(c3ccc(-c4ccccc4)cc3)C2)cc1OC,0,0,0,0,0
COC(=O)[C@]12C[C@H](CC(=O)NCc3cccc(C(F)(F)F)c3)C(=O)N(CCC3=CCCCC3)C1=C[C@H](C(C)(C)C)O[C@@H]2C,101.3,0,-,0,-
CCc1cnc(N2[C@H](C#N)[C@H](c3ccc(C#Cc4ccccc4F)cc3)[C@@H]2CO)s1,0,0,0,0,-
COc1ccc(S(=O)(=O)N[C@@H]2CC[C@H](CCn3cc(C(C)C)nn3)O[C@@H]2CO)cc1,0,0,0,0,-
C=CCC[C@H](Cc1ccc(F)cc1)C(=O)OC[C@H](Cc1c[nH]c2ccccc12)NC(=O)[C@@H](CC=C)CC(=O)N[C@@H](CO)Cc1ccccc1,0,31.5,0,0,0
Nc1nc(NCc2ccccc2)nc(NCCO)c1[N+](=O)[O-],63,0,0,0,0
CC/C(O)=C1\C(=O)CC(C)(C)CC1=Nc1ccccc1C,-,0,73.4,-,0
COc1ccccc1S(=O)(=O)N[C@H]1CC[C@H](CC(=O)N2CCCCC2)O[C@@H]1CO,0,-,0,0,-
Cc1ccc(-n2c(SCc3ccc(C#N)cc3)nnc2-c2ccccn2)cc1,0,0,-,-,0
COC(=O)[C@]12C[C@H](CC(=O)NCc3ccc(OC)c(OC)c3)C(=O)N(CCc3ccc(OC)c(OC)c3)C1=C[C@H](C(C)(C)C)O[C@@H]2C,58.3,0,-,0,-
COc1ccc(NC(=O)Nc2ccc3c(c2)C(=O)N([C@@H](C)CO)C[C@@H](C)[C@H](CN(C)C(=O)NC(C)C)OCCCC[C@@H](C)O3)cc1,0,0,0,0,-
Cc1ccc(S(=O)(=O)N2CCC(C(=O)Nc3ccc(S(=O)(=O)N4CCCC4)cc3)CC2)cc1,0,0,0,0,31.6
COCC(=O)Nc1ccc2c(c1)C(=O)N(C)C[C@@H](OC)[C@@H](C)CN(C(=O)c1ccccc1)[C@H](C)CO2,0,0,0,0,-
CCC(=O)N1[C@H](CO)[C@@H](c2ccccc2)[C@@H]1CNC(=O)CN1CCOCC1,-,0,0,0,-
COc1cccc(-c2cc(C(=O)Nc3cccnc3)no2)c1,0,0,-,-,0
Cc1cccc(C)c1NC(=O)c1csc([C@@H]2O[C@H](CO)[C@H](O)[C@H](O)[C@H]2O)n1,0,0,53,0,0
O=[N+]([O-])c1cccc(S(=O)(=O)Nc2nc3ccccc3nc2Nc2cccc(S(=O)(=O)N3CCCCC3)c2)c1,72.0,0,0,0,0
Cc1ccc2[nH]c3c(c2c1)CN(C(=O)CN1CCN(c2cccc(C)c2C)CC1)CC3,-,-,-,-,0
C/C=C/c1ccc([C@@H]2[C@H](CN(C)S(=O)(=O)c3ccccc3)N[C@@H]2CO)cc1,-,0,0,-,-
CCN(CC)C(=O)n1c(Cc2ccccc2)nc2ccccc21,0,0,48,0,0
COC(=O)C1=C(C)N(Cc2ccccc2C(F)(F)F)C(=NCc2ccccc2)NC1c1ccc(C(F)(F)F)cc1 (stereo not given),0,0,-,0,-
COc1ccc(-c2cn[nH]c2-c2ccc(O)cc2O)cc1OC,0,0,0,0,0
COc1nc(-c2ccccc2Cl)ccc1C#N,56,-,-,-,0
Cc1ccc(S(=O)(=O)Nc2ccc3c(c2)CC(=O)N([C@@H](C)CO)C[C@H](C)[C@H](CN(C)S(=O)(=O)c2ccccc2)O3)cc1,67.3[16.7 µM],0,0,-,-
C#CCn1c(=O)c2c(ncn2C)n(C)c1=O,72,0,-,0,0
COC(=O)C1=C(C)N(Cc2ccccc2C(F)(F)F)C(=NCc2ccc3c(c2)OCO3)NC1c1cccc(F)c1 (stereo not given),0,0,49,0,-
C[C@H](CO)N1C[C@H](C)[C@H](CN(C)C(=O)NC2CCCCC2)Oc2c(NC(=O)Nc3ccccc3)cccc2C1=O,-,-,0,0,-
